As usually defined, the EC50 is the midpoint of the concentration-response curve.

Bounds are passed on as bounds.

This assay relates to N2a. Put plainly: Cytotoxicity against mouse Neuro-2a cells assessed as reduction in cell viability incubated for 72 hrs by MTT assay. It is filed as functional, cell-based. In outline: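 Murine neuroblastoma neuro-2A cells were tested over a range of concentrations, with four technical replicates per concentration. Each assay was run in triplicate. Doxorubicin served as the positive control. EC50 was taken from concentration–viability curves.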
Background: Tetrazolium dyes change colour on reduction, which living cells bring about.
Turning to `C#CCCCCC/C(=C/Cl)CC[C@H](O)/C=C(\C)[C@H](O)CC=C`, the concentration giving a half-maximal response (EC50) was > 50 µM.

Consider `COC1=CC(=O)O[C@@H]([C@H](C)C[C@H](C)CC(C)=O)C1`, for which the EC50 is > 100 µM.

As for `C#CCCC/C(=C/Cl)C[C@H](O)CC[C@@H](C)C[C@@H](C)[C@H](O)CCCC[C@@H](C)[C@H](O)CC=C`, the EC50 was determined as 12 µM.

Consider `C[C@H](CC[C@@H](O)C/C(=C/Cl)CCCC#CBr)C[C@@H](C)[C@@H](O)C/C=C/Cl`, for which the EC50 is > 100 µM.

For `C=CC[C@@H](OC(C)=O)[C@H](C)CCCC[C@@H](OC(C)=O)[C@H](C)C[C@H](C)CC[C@H](C/C(=C\Cl)Cc1ccccc1)OC(C)=O`, the 50% effective concentration (EC50) was > 100 µM.

`C[C@H](CC[C@@H](O)C/C(=C/Cl)Cc1ccccc1)C[C@@H](C)[C@@H](O)C/C=C/Cl`: the EC50 was found to be 24 µM.

For the compound `C[C@H](CC[C@@H](O)C/C(=C\Cl)Cc1ccccc1)C[C@@H](C)[C@@H](O)C/C=C/Cl`, the EC50 turned out to be 13 µM.

For the compound `CCC(=O)N(C)CCC/C(=C\Cl)C/C=C(\C)C[C@@H](C)C[C@@H](C)[C@H]1CC(OC)=CC(=O)O1`, the EC50 was 14 µM.

`C#CCCC/C(=C\Cl)C[C@H](O)CC[C@@H](C)C[C@@H](C)[C@@H](O)C/C=C/Cl`: the half-maximal effective concentration (EC50) is 40 µM.

In the case of `C=CC[C@@H](O)[C@H](C)CCCC[C@@H](O)[C@H](C)C[C@H](C)CC[C@@H](O)C/C(=C\Cl)Cc1ccccc1`, the EC50 worked out at 6.5 µM.

Take `C=CC[C@H](O)[C@H](C)C[C@H](C)CC[C@@H](O)C/C(=C\Cl)Cc1ccccc1`: the concentration giving a half-maximal response (EC50) was determined as 8.4 µM.

With `COC1=CC(=O)O[C@@H]([C@H](C)C[C@H](C)CC[C@@H](O)C/C(=C/Cl)Cc2ccccc2)C1`, the half-maximal effective concentration (EC50) worked out at 15 µM.

As for `CC(=O)O[C@H](CC[C@@H](C)C[C@@H](C)[C@H](C/C=C/Cl)OC(C)=O)C/C(=C\Cl)Cc1ccccc1`, the EC50 was > 100 µM.

Regarding `C=CC[C@@H](O)/C(C)=C/[C@@H](O)CC/C(=C\Cl)Cc1ccccc1`, the concentration for a half-maximal effect (EC50) is > 50 µM.

With `COc1cccc2c1C(=O)c1c(O)c3c(c(O)c1C2=O)C[C@@](O)(C(=O)CO)C[C@@H]3O[C@H]1C[C@H](N)[C@H](O)[C@H](C)O1` [DOXORUBICIN], the EC50 is 127 µM.

The record behind these values is ChEMBL document CHEMBL4699465, “Isolation of Isotrichophycin C and Trichophycins G-I from a Collection of Trichodesmium thiebautii” (J Nat Prod, 2020).
